In ChEMBL document CHEMBL4428067, “Drug Discovery against Psoriasis: Identification of a New Potent FMS-like Tyrosine Kinase 3 (FLT3) Inhibitor, 1-(4-((1H-Pyrazolo[3,4-d]pyrimidin-4-yl)oxy)-3-fluorophenyl)-3-(5-(tert-butyl)isoxazol-3-yl)urea, That Showed Potent Activity in a Psoriatic Animal Model” (J Med Chem, 2016):
Activity calls are given as the source filed them. The rule behind the calls is not given here.

What was measured:
[1] = target: T1, Receptor-type tyrosine-protein kinase FLT3 (Mus musculus) (UniProt Q00342); assay: Inhibition of FLT3 in Balb/c mouse BMDCs assessed as suppression of FLT3L-induced pDC formation measured as lower left quadrant cells level treated on day 9 post 9 days of FLT3L-stimulation measured after 24 hrs by CD11c PerCP and CD45R/B220 FITC staining based flow cytometric analysis (reference value: 36.5%); parameters: scale not given: the % may be the effect or the level left
T1 sequence (whole entry): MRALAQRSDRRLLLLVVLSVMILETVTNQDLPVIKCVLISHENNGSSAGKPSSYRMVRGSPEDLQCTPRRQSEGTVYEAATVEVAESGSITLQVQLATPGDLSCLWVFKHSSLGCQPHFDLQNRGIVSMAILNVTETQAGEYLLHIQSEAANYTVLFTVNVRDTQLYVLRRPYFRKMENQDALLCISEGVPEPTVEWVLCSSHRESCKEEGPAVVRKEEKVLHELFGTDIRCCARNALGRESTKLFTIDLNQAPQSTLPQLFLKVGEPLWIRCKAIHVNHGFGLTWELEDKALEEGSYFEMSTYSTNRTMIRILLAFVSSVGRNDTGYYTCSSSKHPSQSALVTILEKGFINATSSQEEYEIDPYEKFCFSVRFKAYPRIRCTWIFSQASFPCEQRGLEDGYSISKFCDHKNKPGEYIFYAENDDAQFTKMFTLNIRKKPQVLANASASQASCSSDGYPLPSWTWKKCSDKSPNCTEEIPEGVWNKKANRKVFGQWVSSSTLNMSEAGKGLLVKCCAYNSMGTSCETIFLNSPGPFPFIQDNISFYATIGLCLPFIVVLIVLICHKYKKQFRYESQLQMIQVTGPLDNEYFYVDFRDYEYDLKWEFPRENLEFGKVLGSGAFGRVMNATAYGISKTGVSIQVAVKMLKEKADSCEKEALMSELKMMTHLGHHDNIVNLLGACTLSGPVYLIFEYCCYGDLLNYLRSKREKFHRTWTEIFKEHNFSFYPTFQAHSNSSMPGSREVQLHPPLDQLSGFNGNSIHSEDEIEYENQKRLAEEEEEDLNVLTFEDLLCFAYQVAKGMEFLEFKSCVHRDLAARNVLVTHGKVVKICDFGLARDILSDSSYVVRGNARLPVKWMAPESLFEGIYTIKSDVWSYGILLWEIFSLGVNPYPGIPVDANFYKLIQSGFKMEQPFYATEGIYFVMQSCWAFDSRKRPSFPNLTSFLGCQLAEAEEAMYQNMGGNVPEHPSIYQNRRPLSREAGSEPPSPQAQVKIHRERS
How it was run: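 BALB/c bone marrow cells were cultured at 1×10^6/ml with FLT3L in supplemented RPMI-1640 for 9 days. Compound in DMSO or 0.1% DMSO was added on day 9 for 24 h. Cells were stained for 30 min with CD11c PerCP plus B220 FITC (pDC: CD11c+ B220+) or MHC II FITC (mDC: CD11c+ MHC II+), then analysed by flow cytometry. Three independent experiments.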

[2] = tested on: BMDC; assay: Decrease in IL23 level in Balb/c mouse BMDCs at 10 nM treated on day 9 post 9 days of FLT3L-stimulation measured after 12 hrs by ELISA; format: functional, cell-based
How it was run: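 BALB/c bone marrow cells were plated at 1×10^6/ml in RPMI-1640 with 10% FCS, 10^-4 M 2-ME, pyruvate, antibiotics and FLT3L for 9 days. On day 9, compound in DMSO or 0.1% DMSO was added. After 12 h, supernatant IFN-γ and IL-23 were measured by ELISA. Three independent experiments.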

[3] = species on record: Mus musculus; assay: Antipsoriatic activity in K14-VEGF transgenic mouse model of psoriasis assessed alleviation in lack of granular layer at 0.05% applied tropically over lesion for continuous 29 days by H and E staining method relative to vehicle control; format: functional, organism-based
How it was run: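 Homozygous K14-VEGF mice, 3–4 months old, with moderate to serious psoriasis; n=3 per group. Cream with 0.05% compound or vehicle cream smeared on lesions. Head and neck tissue sections taken after 29 days of treatment and HE-stained. Baker pathological score from 5 random fields, given as mean and SD. Epidermal thickness from 8 random fields, given as mean ± SEM.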

[4] = species on record: Mus musculus; assay: Antipsoriatic activity in K14-VEGF transgenic mouse model of psoriasis assessed as decrease in CD8 expression in psoriatic lesion at 0.05% applied tropically over lesion for continuous 29 days by immunohistochemical analysis relative to vehicle control; format: functional; parameters: scale not given: the % may be the effect or the level left
How it was run: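 K14-VEGF mice were treated topically with 0.05% cream or vehicle for 29 days, n=3 per group. Ear skin was paraffin-embedded, cut into 4-µm sections and immunostained. Staining was quantified in 5 random fields, reported as mean ± SD.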

[5] = species on record: Mus musculus; assay: Antipsoriatic activity in K14-VEGF transgenic mouse model of psoriasis assessed as decrease in Th17 cell formation in lymph node at 0.05% applied tropically over lesion for 29 days by flow cytometric analysis relative to vehicle-treated control; format: functional, organism-based
How it was run: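 K14-VEGF mice were treated topically for 29 days with 0.05% cream or vehicle. Lymph node cells were surface-stained with anti-CD4 PE, then fixed and permeabilised. They were stained with FITC anti-IL-17 and analysed by flow cytometry, three mice, mean ± SD.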

Activity [1]: 47.2%
Compound: CC(C)(C)c1cc(NC(=O)Nc2ccc(Oc3ncnc4[nH]ncc34)c(F)c2)no1
inhibition [2]: Active | Activity [3]: Active | Activity [4]: 79% | Activity [5]: Active
